Data taken from ChEMBL document CHEMBL1157043, “An eco-friendly synthesis and antimicrobial activities of dihydro-2H-benzo- and naphtho-1,3-oxazine derivatives” (Eur J Med Chem, 2010).
Converted amounts (≈) assume the structure as drawn.

Key:
Escherichia coli = test: Antimicrobial activity against Escherichia coli after 24 hrs; format: functional
Outline: (§1)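 NCCLS microdilution in Mueller Hinton broth. Strains were grown 24 h on nutrient agar at 37 °C, suspended at about 1.0–2.0 × 10^7 cells/mL (McFarland-matched) in saline with 0.05% Tween 20, then diluted 100 µL into 10 mL medium. Compounds were taken from a 1 mg/mL DMSO stock as twofold dilutions, top final 50 µg/mL. Incubation was 35 °C in a moist, dark chamber, and MIC was read spectrophotometrically at 24 h.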

Candida albicans = test: Antimicrobial activity against Candida albicans after 24 hrs; format: functional
Outline: (§2)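 Broth microdilution per NCCLS guidelines in MOPS-buffered RPMI 1640. Starting inoculum was 1-5 × 10^3 cfu/mL, and plates were incubated at 35 °C. MIC was read spectrophotometrically at 492 nm after 24–48 h for yeasts and 72–96 h for mycelial fungi.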

Cryptococcus neoformans = test: Antimicrobial activity against Cryptococcus neoformans after 24 hrs; format: functional; outline: as §2
Candida parapsilosis = test: Antimicrobial activity against Candida parapsilosis ATCC 22019 after 24 hrs; format: functional; details: Lodderomyces parapsilosis, ATCC 22019, 24 h; outline: as §2
Klebsiella pneumoniae = test: Antimicrobial activity against Klebsiella pneumoniae after 24 hrs; format: functional; outline: as §1
Pseudomonas aeruginosa = test: Antimicrobial activity against Pseudomonas aeruginosa after 24 hrs; format: functional; outline: as §1
Sporothrix schenckii = test: Antimicrobial activity against Sporothrix schenckii after 24 hrs; format: functional; outline: as §2
[1] = tested on: Trichophyton mentagrophytes; test: Antimicrobial activity against Trichophyton mentagrophytes after 24 hrs; format: functional
Staphylococcus aureus = test: Antimicrobial activity against Staphylococcus aureus after 24 hrs; format: functional; outline: as §1
Aspergillus fumigatus [2] = test: Antimicrobial activity against Aspergillus fumigatus after 24 hrs; format: functional
Aspergillus fumigatus [3] = test: Antimicrobial activity against Aspergillus fumigatus after 72 to 96 hrs
L929 [4] = test: Cytotoxicity against mouse L929 cells at 6.25 ug/ml after 24 hrs by MTT assay; format: cell-based; details: l929, 24 h
Outline: (§3)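 L929 mouse fibroblasts were grown in RPMI 1640 with 10% FBS at 37 °C under 5% CO2 and seeded at 1.0 × 10^5 cells/mL. At 80% confluence the medium was switched to serum-free RPMI, and cells were exposed 24 h to 0.09–25 µg/mL in twofold steps. After PBS washes, cells got 0.5 mg/mL MTT for 4 h at 37 °C, then DMSO for 30 min at room temperature. Viability was calculated as (A570−A630) relative to untreated cells.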

[5] = Cytotoxicity against mouse L929 cells assessed as viability at 12.5 to 25 ug/ml after 24 hrs by MTT assay; format: cell-based; details: read-out: Activity; outline: as §3
[6] = tested on: Trichophyton mentagrophytes; test: Antimicrobial activity against Trichophyton mentagrophytes after 72 to 96 hrs
L929 [7] = test: Cytotoxicity against mouse L929 cells assessed as change in morphology at 6.25 ug/ml after 24 hrs […]; format: cell-based; details: l929, 24 h
Outline: (§4)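 L929 fibroblasts (serum-free RPMI, 37 °C, 5% CO2) were exposed to compound for 24 h, then fixed and stained with Giemsa for 30 min at 37 °C. Excess stain was washed off with PBS, plates were air-dried, and cell morphology was examined under a phase contrast microscope against untreated controls.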

L929 [8] = test: Cytotoxicity against mouse L929 cells assessed as change in cellular morphology at 12.5 to 25 ug/ml after 24 hrs […]; format: cell-based; details: l929, 24 h; outline: as §4

SMILES	MIC (Escherichia coli) [µg/mL]	MIC (Candida albicans) [µg/mL]	MIC (Cryptococcus neoformans) [µg/mL]	MIC (Candida parapsilosis) [µg/mL]	MIC (Klebsiella pneumoniae) [µg/mL]	MIC (Pseudomonas aeruginosa) [µg/mL]	MIC (Sporothrix schenckii) [µg/mL]	MIC [1] [µg/mL]	MIC (Staphylococcus aureus) [µg/mL]	MIC (Aspergillus fumigatus [2]) [µg/mL]	MIC (Aspergillus fumigatus [3]) [µg/mL]	Activity (L929 [4])	viability at 24 h [5] [%]	MIC [6] [µg/mL]	Activity (L929 [7])	Activity (L929 [8])
Cc1ccc2c(c1)CN(c1ccc(Cl)cc1)CO2	> 50	50 (≈ 193 µM)	25 (≈ 96.3 µM)	50 (≈ 193 µM)	25 (≈ 96.3 µM)	50 (≈ 193 µM)	12.5 (≈ 48.1 µM)	12.5 (≈ 48.1 µM)	25 (≈ 96.3 µM)	25 (≈ 96.3 µM)	–	–	–	–	–	–
Cc1ccc2c(c1)CN(c1ccc(F)cc1)CO2	50 (≈ 206 µM)	> 50	50 (≈ 206 µM)	> 50	50 (≈ 206 µM)	50 (≈ 206 µM)	25 (≈ 103 µM)	25 (≈ 103 µM)	50 (≈ 206 µM)	> 50	–	–	–	–	–	–
Clc1cc(Cl)c2c(c1)CN(CCN1COc3c(Cl)cc(Cl)cc3C1)CO2	> 50	50 (≈ 115 µM)	25 (≈ 57.6 µM)	50 (≈ 115 µM)	1.56 (≈ 3.59 µM)	> 50	> 50	–	0.39 (≈ 0.898 µM)	–	50 (≈ 115 µM)	Non-toxic	> 90	25 (≈ 57.6 µM)	Non-toxic	Toxic
Clc1ccccc1N1COc2c(Cl)ccc(Cl)c2C1	> 50	> 50	50 (≈ 159 µM)	50 (≈ 159 µM)	6.25 (≈ 19.9 µM)	50 (≈ 159 µM)	12.5 (≈ 39.7 µM)	–	12.5 (≈ 39.7 µM)	–	50 (≈ 159 µM)	Non-toxic	> 90	12.5 (≈ 39.7 µM)	Non-toxic	Toxic
